# Test results as given in ChEMBL document CHEMBL1124772, “Synthesis and anticonvulsant activity of 1-phenylcyclohexylamine analogues” (J Med Chem, 1990).
# Columns and labels:
# [1] = molecular target: Glutamate NMDA receptor; assay: Evaluated in vitro binding affinity against PCP receptor using [3H]TCP as radioligand in rat brain membranes; format: cell membranes
# [2] = species: Mus musculus; assay: TI value is the ratio between TD50 and ED50; format: functional
# Summary of the method: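 Ratio TD50/MES ED50. Both values from ip dosing in male Swiss mice (25–30 g), 0.9% NaCl carrier. Five to 10 doses, eight mice per dose; each value by log-probit analysis.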
# [3] = tested on: Mus musculus; assay: Evaluated for anticonvulsant activity (TD50) by motor toxicity assay in mouse by intraperitoneal administration.; format: functional; settings: ip
# Summary of the method: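 Male Swiss mice (25–30 g), ip in 0.9% NaCl carrier. Five to 10 doses, eight mice per dose; TD50 with 95% confidence limits by log-probit analysis. Compounds given as HCl salts, one as a methiodide.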
# [4] = tested on: Mus musculus; assay: Evaluated for anticonvulsant activity (ED50) by maximal electroshock (MES) seizure test in mouse by intraperitoneal administration.; format: functional
# Summary of the method: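 Protection means no tonic-extensor component. Five to 10 doses, eight mice per dose; ED50 with 95% confidence limits by log-probit analysis. Compounds given as HCl salts, one as a methiodide.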
# [5] = tested on: Mus musculus; assay: Evaluated for anticonvulsant activity (TD50) by motor toxicity assay in mouse by intraperitoneal administration; range is 40.6-54.8; format: functional; settings: ip
SMILES,Ki [1],TI [2],TD50 [3],MES ED50 [4],TD50 [5]
Cl.NC1(c2ccc3ccccc3c2)CCCCC1,34000 nM,1.82,30.9 mg/kg,16.91 mg/kg,
Cl.NC1(c2cccs2)CCCCC1,145 nM,0.47,4.99 mg/kg,10.5 mg/kg,
Cl.NC1(c2ccc(F)cc2)CCCCC1,923 nM,0.9,23.4 mg/kg,26.18 mg/kg,
C[C@H]1CCC[C@@](N)(c2ccccc2)C1.Cl,1640 nM,3.04,24.3 mg/kg,8.01 mg/kg,
Cl.NC1(c2ccccc2F)CCCCC1,10700 nM,2.67,61.2 mg/kg,22.93 mg/kg,
CCC(N)(CC)c1ccccc1.Cl,6000 nM,1.35,42.1 mg/kg,31.23 mg/kg,
C[C@H]1CCCC[C@]1(N)c1ccccc1.Cl (racemic),2000 nM,0.74,5.92 mg/kg,8.01 mg/kg,
CSc1ccccc1C1(N)CCCCC1.Cl,820 nM,1.12,29.3 mg/kg,26.18 mg/kg,
c1ccc(C2(N3CCCCC3)CCCCC2)cc1 [PHENCYCLIDINE],60 nM,0.93,2.9 mg/kg,3.1 mg/kg,
Cc1ccccc1C1(N)CCCCC1.Cl,7800 nM,1.46,7.19 mg/kg,4.93 mg/kg,
COc1ccc(C2(N)CCCCC2)cc1.Cl,121000 nM,2.39,77.9 mg/kg,32.67 mg/kg,
CN(C)C1(c2ccccc2)CCCCC1.Cl,722 nM,2.32,11.3 mg/kg,4.86 mg/kg,
CCCCC1(N)CCCCC1.Cl,,,,>40.6 mg/kg,40.6 mg/kg
Cl.NC1(c2ccccc2)CCCC1,10500 nM,3.49,64.6 mg/kg,18.52 mg/kg,
Cl.NCC1(c2ccccc2)CCCCC1,5100 nM,1.87,51.9 mg/kg,27.7 mg/kg,
Cl.NC1(c2ccccc2)CCCCCC1,2600 nM,2.18,43 mg/kg,19.73 mg/kg,
C[C@H]1CC[C@](N)(c2ccccc2)CC1.Cl,1100 nM,3.44,46.6 mg/kg,13.53 mg/kg,
Cl.NC1(c2cccc(F)c2)CCCCC1,675 nM,2.15,20.2 mg/kg,9.36 mg/kg,
C[C@H]1CC[C@@](N)(c2ccccc2)CC1.Cl,8400 nM,2.05,69.3 mg/kg,33.75 mg/kg,
Cc1ccc(C2(N)CCCCC2)cc1.Cl,7300 nM,,> 74 mg/kg,>74 mg/kg,

SMILES,Ki [1],TI [2],TD50 [3],MES ED50 [4],TD50 [5]
C[C@@H]1CCC[C@@](N)(c2ccccc2)C1.Cl,8000 nM,1.98,15.9 mg/kg,8.04 mg/kg,
C[C@@H]1CCCC[C@]1(N)c1ccccc1.Cl (racemic),1600 nM,2.05,34.6 mg/kg,16.87 mg/kg,
Cl.NC1(c2cccc(C(F)(F)F)c2)CCCCC1,8400 nM,0.66,16 mg/kg,24.31 mg/kg,
Cl.NC1(c2cc3ccccc3c3ccccc23)CCCCC1,27500 nM,1.28,20.6 mg/kg,16.02 mg/kg,
C[C@@H]1CCC[C@](N)(c2ccccc2)C1.Cl,1200 nM,2.69,56.1 mg/kg,20.86 mg/kg,
Cl.NC1(c2cccc(OCc3ccccc3)c2)CCCCC1,10600 nM,2.28,67 mg/kg,29.41 mg/kg,
C[N+](C)(C)C1(c2ccccc2)CCCCC1.[I-],14300 nM,,> 64 mg/kg,>64 mg/kg,
COc1ccccc1C1(N)CCCCC1.Cl,850 nM,2.84,31.6 mg/kg,11.11 mg/kg,
Cl.NC1(Cc2ccccc2)CCCCC1,16000 nM,1.95,67.2 mg/kg,34.52 mg/kg,
Cl.NC1(c2ccccc2C(F)(F)F)CCCCC1,12400 nM,1.29,39.2 mg/kg,30.36 mg/kg,
Cl.NC1(c2cccc(O)c2)CCCCC1,222 nM,1.21,42.7 mg/kg,35.25 mg/kg,
CSc1ccc(C2(N)CCCCC2)cc1.Cl,43000 nM,1.89,77.1 mg/kg,40.8 mg/kg,
Cc1cccc(C2(N)CCCCC2)c1.Cl,592 nM,1.37,26.2 mg/kg,19.11 mg/kg,
CNC1(c2ccccc2)CCCCC1.Cl,347 nM,0.34,1.56 mg/kg,4.62 mg/kg,
CSc1cccc(C2(N)CCCCC2)c1.Cl,2420 nM,1.94,63.7 mg/kg,32.88 mg/kg,
Cl.NC1(c2c(F)c(F)c(F)c(F)c2F)CCCCC1,10000 nM,1.21,37.9 mg/kg,33.81 mg/kg,
C[C@H]1CCC[C@](N)(c2ccccc2)C1.Cl,502 nM,,54.8 mg/kg,26.38 mg/kg,
Cl.NC1(c2ccccc2)CCCCC1,527 nM,2.31,16.3 mg/kg,7.04 mg/kg,
COc1cccc(C2(N)CCCCC2)c1.Cl,563 nM,1.45,21.4 mg/kg,14.78 mg/kg,
Cl.NC1(c2ccc(-c3ccccc3)cc2)CCCCC1,86000 nM,1.42,26.7 mg/kg,18.81 mg/kg,
